Measured values: ChEMBL document CHEMBL4765448, “Multiple biological active 4-aminopyrazoles containing trifluoromethyl and their 4-nitroso-precursors: Synthesis and evaluation” (Eur J Med Chem, 2020)
≈ marks a conversion by molar mass, not a printed value. Calls of active or inactive are those of the source. The rule behind the calls is not given here.

system: Staphylococcus aureus; test: Antibacterial activity against Staphylococcus aureus; assay type: functional; conditions: not given

SMILES	MIC [µg/mL]
Cn1nc(C(F)(F)F)c(N=O)c1-c1ccccc1	> 500
O=Nc1c(C(F)(F)F)n[nH]c1-c1ccco1	31.2 (≈ 135 µM)
Cl.Nc1c(C(F)(F)F)n[nH]c1-c1cccs1	> 250

system: Microsporum canis; test: Antifungal activity against Microsporum canis; assay type: functional; conditions: not given

SMILES	MIC [µg/mL]
Cn1nc(C(F)(F)F)c(N=O)c1-c1ccccc1	100 (≈ 392 µM)
O=Nc1c(C(F)(F)F)n[nH]c1-c1ccco1	12.5 (≈ 54.1 µM)
Cl.Nc1c(C(F)(F)F)n[nH]c1-c1cccs1	200

system: not listed separately; test: Antioxidant activity assessed as ABTS radical scavenging activity measured after 1 hr by UV-vis spectrophotometric method; assay type: functional; conditions: not given
Outline: (§1)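 ABTS cation-radical decolorization was read spectrophotometrically as the fall in absorbance after 1 h. Trolox was the reference. TEAC was taken as the ratio of concentration-response slopes, test/Trolox, and IC50 was also derived. Data are mean ± SEM, n = 3.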

SMILES	IC50 [µM]
Cl.Nc1c(C(F)(F)F)n[nH]c1-c1cccs1	13.3

system: Rattus norvegicus; test: Antiinflammatory activity in rat model of carrageenan-induced paw edema assessed as inhibition of hind paw swelling at 15 mg/kg, ip measured after 1 hr relative to control; assay type: functional; conditions: not given

SMILES	inhibition
Cn1nc(C(F)(F)F)c(N=O)c1-c1ccccc1	inactive

system: Shigella flexneri; test: Antibacterial activity against Shigella flexneri; assay type: functional; conditions: not given

SMILES	MIC [µg/mL]
Cn1nc(C(F)(F)F)c(N=O)c1-c1ccccc1	> 500
O=Nc1c(C(F)(F)F)n[nH]c1-c1ccco1	125 (≈ 541 µM)
Cl.Nc1c(C(F)(F)F)n[nH]c1-c1cccs1	> 250

system: Epidermophyton floccosum; test: Antifungal activity against Epidermophyton floccosum; assay type: functional; conditions: not given

SMILES	MIC [µg/mL]
Cn1nc(C(F)(F)F)c(N=O)c1-c1ccccc1	0.38 (≈ 1.49 µM)
O=Nc1c(C(F)(F)F)n[nH]c1-c1ccco1	50 (≈ 216 µM)
Cl.Nc1c(C(F)(F)F)n[nH]c1-c1cccs1	200

system: Streptococcus pyogenes; test: Antibacterial activity against Streptococcus pyogenes; assay type: functional; conditions: not given

SMILES	MIC [µg/mL]
Cn1nc(C(F)(F)F)c(N=O)c1-c1ccccc1	> 500
O=Nc1c(C(F)(F)F)n[nH]c1-c1ccco1	7.8 (≈ 33.7 µM)
Cl.Nc1c(C(F)(F)F)n[nH]c1-c1cccs1	> 250

system: not listed separately; test: Drug metabolism assessed as nitric oxide release in presence of rat plasma by Griess reagent based assay; assay type: cell-free; conditions: not given

SMILES	Drug metabolism
Cn1nc(C(F)(F)F)c(N=O)c1-c1ccccc1	Metabolite detected

system: Rattus norvegicus; test: Analgesic activity in rat assessed as prolongation of latency period at 15 mg/kg, ip measured after 1 hr by hot-plate test relative to control; assay type: functional; conditions: not given
Outline: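 Hot-plate test in rats. Compounds were given by intraperitoneal injection. Latency was read at 1 h and, for some compounds, also at 2 h after dosing. Results are expressed as % prolongation of the latent period versus vehicle-treated control. Significance was given as p-values.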

SMILES	Activity [%]
Cn1nc(C(F)(F)F)c(N=O)c1-c1ccccc1	80.2

system: Rattus norvegicus; test: Antiinflammatory activity in rat model of carrageenan-induced paw edema assessed as inhibition of hind paw swelling at 15 mg/kg, ip measured after 3 hrs relative to control; assay type: functional; conditions: not given

SMILES	inhibition
Cn1nc(C(F)(F)F)c(N=O)c1-c1ccccc1	inactive

system: Erythrocyte; test: Antioxidant activity in human erythrocytes assessed as protection against AAPH-induced hemolysis at 400 uM preincubated for 20 mins followed by AAPH addition and measured after 2 hrs by spectrophotometric method relative to control; assay type: functional; conditions: time 140 min, 2.333 h
Outline: (§2)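 Erythrocyte hemolysis assay with AAPH as the free-radical initiator, testing 50 and 400 µM. Results are expressed as relative protection of membranes against oxidative damage, each the mean of two independent experiments.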

SMILES	fold change (FC)
Cn1nc(C(F)(F)F)c(N=O)c1-c1ccccc1	1.02

system: not listed separately; test: Acute toxicity in mouse at 10 mg/kg, ip administered as single dose; assay type: organism-based; conditions: in vivo
Outline: (§3)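 Mice, single intraperitoneal dose, following OECD Guideline for testing of chemicals; three mice per dose level; doses tested 10–300 mg/kg. Read-out is the number of survivors out of 3, used to estimate the expected LD50 range.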

SMILES	Activity
Cl.Nc1c(C(F)(F)F)n[nH]c1-c1cccs1	Non-Toxic

system: Erythrocyte; test: Antioxidant activity in human erythrocytes assessed as protection against AAPH-induced hemolysis at 50 uM preincubated for 20 mins followed by AAPH addition and measured after 2 hrs by spectrophotometric method relative to control; assay type: functional; conditions: time 140 min, 2.333 h; outline: as §2

SMILES	fold change (FC)
Cn1nc(C(F)(F)F)c(N=O)c1-c1ccccc1	1

system: Mycobacterium tuberculosis; test: Antitubercular activity against Mycobacterium tuberculosis H37Rv; assay type: functional; conditions: not given
Outline: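 Mycobacterium tuberculosis strain H37Rv; minimum inhibitory concentration (MIC) taken as the lowest level needed to inhibit bacterial growth; isoniazid and pyrazinamide served as reference drugs.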

SMILES	MIC [µg/mL]
O=Nc1c(C(F)(F)F)n[nH]c1-c1ccco1	6.2 (≈ 26.8 µM)

system: NHDF; test: Cytotoxicity against HDF cells; assay type: cell-based, Homo sapiens; conditions: Homo sapiens, NHDF; read-out: IC50

SMILES	IC50 [µM]
Cn1nc(C(F)(F)F)c(N=O)c1-c1ccccc1	49.5

system: not listed separately; test: Acute toxicity in mouse at 300 mg/kg, ip administered as single dose; assay type: organism-based; conditions: in vivo; outline: as §3

SMILES	Activity
O=Nc1c(C(F)(F)F)n[nH]c1-c1ccco1	Toxic

system: not listed separately; test: Selectivity index, ratio of IC50 for HDF cells to IC50 for human HeLa cells; assay type: toxicity; conditions: HDF cells versus HeLa cells, read-out: Ratio IC50

SMILES	selectivity ratio
Cn1nc(C(F)(F)F)c(N=O)c1-c1ccccc1	0.77

system: Rattus norvegicus; test: Antiinflammatory activity in rat model of carrageenan-induced paw edema assessed as inhibition of hind paw swelling at 15 mg/kg, ip measured after 5 hrs; assay type: functional, organism-based; conditions: not given

SMILES	Activity
Cn1nc(C(F)(F)F)c(N=O)c1-c1ccccc1	Active
O=Nc1c(C(F)(F)F)n[nH]c1-c1ccco1	Active

system: Staphylococcus aureus; test: Antibacterial activity against methicillin resistant Staphylococcus aureus; assay type: functional; conditions: not given

SMILES	MIC [µg/mL]
O=Nc1c(C(F)(F)F)n[nH]c1-c1ccco1	15.6 (≈ 67.5 µM)

system: Nannizzia gypsea; test: Antifungal activity against Trichophyton gypseum; assay type: functional; conditions: not given

SMILES	MIC [µg/mL]
Cn1nc(C(F)(F)F)c(N=O)c1-c1ccccc1	25 (≈ 98 µM)
O=Nc1c(C(F)(F)F)n[nH]c1-c1ccco1	25 (≈ 108 µM)
Cl.Nc1c(C(F)(F)F)n[nH]c1-c1cccs1	> 200

system: not listed separately; test: Antioxidant activity assessed as AAPH scavenging activity by measuring residual fluorescence at 10 uM measured at 1 min interval for 30 mins by ORAC fluorescein assay relative to control; assay type: functional; conditions: not given
Outline: (§4)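 ORAC-FL assay with fluorescein as the probe and AAPH as the peroxyl radical generator. The loss of fluorescence over time was followed, and the result is given as % fluorescence restored at 10 and 50 µM. Each value is the mean of two independent experiments.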

SMILES	Activity [%]
Cn1nc(C(F)(F)F)c(N=O)c1-c1ccccc1	3

system: Pseudomonas aeruginosa; test: Antibacterial activity against Pseudomonas aeruginosa; assay type: functional; conditions: not given

SMILES	MIC [µg/mL]
Cn1nc(C(F)(F)F)c(N=O)c1-c1ccccc1	> 500
O=Nc1c(C(F)(F)F)n[nH]c1-c1ccco1	> 500
Cl.Nc1c(C(F)(F)F)n[nH]c1-c1cccs1	> 250

system: Escherichia coli; test: Antibacterial activity against Escherichia coli; assay type: functional; conditions: not given

SMILES	MIC [µg/mL]
Cn1nc(C(F)(F)F)c(N=O)c1-c1ccccc1	> 500
O=Nc1c(C(F)(F)F)n[nH]c1-c1ccco1	62.5 (≈ 270 µM)
Cl.Nc1c(C(F)(F)F)n[nH]c1-c1cccs1	> 250

system: not listed separately; test: Drug metabolism assessed as nitric oxide release in absence of rat plasma by Griess reagent based assay; assay type: cell-free; conditions: not given

SMILES	Drug metabolism
Cn1nc(C(F)(F)F)c(N=O)c1-c1ccccc1	Metabolite not detected

system: not listed separately; test: Acute toxicity in mouse at 150 mg/kg, ip administered as single dose; assay type: organism-based; conditions: in vivo; outline: as §3

SMILES	Activity
Cn1nc(C(F)(F)F)c(N=O)c1-c1ccccc1	Non-Toxic
Cl.Nc1c(C(F)(F)F)n[nH]c1-c1cccs1	Toxic

system: Serratia marcescens; test: Antibacterial activity against Serratia marcescens; assay type: functional; conditions: not given

SMILES	MIC [µg/mL]
Cn1nc(C(F)(F)F)c(N=O)c1-c1ccccc1	> 500
O=Nc1c(C(F)(F)F)n[nH]c1-c1ccco1	125 (≈ 541 µM)
Cl.Nc1c(C(F)(F)F)n[nH]c1-c1cccs1	> 250

system: Trichophyton rubrum; test: Antifungal activity against Trichophyton rubrum; assay type: functional; conditions: not given

SMILES	MIC [µg/mL]
Cn1nc(C(F)(F)F)c(N=O)c1-c1ccccc1	12.5 (≈ 49 µM)
O=Nc1c(C(F)(F)F)n[nH]c1-c1ccco1	12.5 (≈ 54.1 µM)
Cl.Nc1c(C(F)(F)F)n[nH]c1-c1cccs1	200

system: not listed separately; test: Antioxidant activity assessed as AAPH scavenging activity by measuring residual fluorescence at 50 uM measured at 1 min interval for 30 mins by ORAC fluorescein assay relative to control; assay type: functional; conditions: not given; outline: as §4

SMILES	Activity [%]
Cn1nc(C(F)(F)F)c(N=O)c1-c1ccccc1	16.1

system: Trichophyton tonsurans; test: Antifungal activity against Trichophyton tonsurans; assay type: functional; conditions: not given

SMILES	MIC [µg/mL]
Cn1nc(C(F)(F)F)c(N=O)c1-c1ccccc1	3.12 (≈ 12.2 µM)
O=Nc1c(C(F)(F)F)n[nH]c1-c1ccco1	50 (≈ 216 µM)
Cl.Nc1c(C(F)(F)F)n[nH]c1-c1cccs1	> 200

system: not listed separately; test: Antioxidant activity assessed as trolox equivalent of ABTS radical scavenging activity measured after 1 hr by UV-vis spectrophotometric method; assay type: functional; conditions: not given; outline: as §1

SMILES	Activity [equiv]
Cn1nc(C(F)(F)F)c(N=O)c1-c1ccccc1	0.01
O=Nc1c(C(F)(F)F)n[nH]c1-c1ccco1	0.02

system: Klebsiella pneumoniae; test: Antibacterial activity against Klebsiella pneumoniae; assay type: functional; conditions: not given

SMILES	MIC [µg/mL]
Cn1nc(C(F)(F)F)c(N=O)c1-c1ccccc1	> 500
O=Nc1c(C(F)(F)F)n[nH]c1-c1ccco1	125 (≈ 541 µM)
Cl.Nc1c(C(F)(F)F)n[nH]c1-c1cccs1	> 250

system: Trichophyton violaceum; test: Antifungal activity against Trichophyton violaceum; assay type: functional; conditions: not given

SMILES	MIC [µg/mL]
Cn1nc(C(F)(F)F)c(N=O)c1-c1ccccc1	6.25 (≈ 24.5 µM)
Cl.Nc1c(C(F)(F)F)n[nH]c1-c1cccs1	> 200

system: HeLa; test: Cytotoxicity against human HeLa cells; assay type: functional, cell-based; conditions: not given

SMILES	Activity
Cn1nc(C(F)(F)F)c(N=O)c1-c1ccccc1	Dose-dependent effect

same assay, conditions: Homo sapiens, HeLa; read-out: IC50

SMILES	IC50 [µM]
Cn1nc(C(F)(F)F)c(N=O)c1-c1ccccc1	63.9

system: Proteus vulgaris; test: Antibacterial activity against Proteus vulgaris; assay type: functional; conditions: not given

SMILES	MIC [µg/mL]
Cn1nc(C(F)(F)F)c(N=O)c1-c1ccccc1	> 500
O=Nc1c(C(F)(F)F)n[nH]c1-c1ccco1	62.5 (≈ 270 µM)
Cl.Nc1c(C(F)(F)F)n[nH]c1-c1cccs1	> 250

system: Candida albicans; test: Antifungal activity against Candida albicans; assay type: functional; conditions: not given

SMILES	MIC
Cn1nc(C(F)(F)F)c(N=O)c1-c1ccccc1	inactive
O=Nc1c(C(F)(F)F)n[nH]c1-c1ccco1	25 µg/mL (≈ 108 µM)
Cl.Nc1c(C(F)(F)F)n[nH]c1-c1cccs1	> 200 µg/mL

system: Neisseria gonorrhoeae; test: Antibacterial activity against Neisseria gonorrhoeae; assay type: functional; conditions: not given

SMILES	MIC [µg/mL]
Cn1nc(C(F)(F)F)c(N=O)c1-c1ccccc1	62.5 (≈ 245 µM)
O=Nc1c(C(F)(F)F)n[nH]c1-c1ccco1	15.6 (≈ 67.5 µM)
Cl.Nc1c(C(F)(F)F)n[nH]c1-c1cccs1	62.5

system: Trichophyton interdigitale; test: Antifungal activity against Trichophyton mentagrophytes var. interdigitale; assay type: functional; conditions: not given

SMILES	MIC [µg/mL]
Cn1nc(C(F)(F)F)c(N=O)c1-c1ccccc1	12.5 (≈ 49 µM)
O=Nc1c(C(F)(F)F)n[nH]c1-c1ccco1	50 (≈ 216 µM)
Cl.Nc1c(C(F)(F)F)n[nH]c1-c1cccs1	> 200

system: not listed separately; test: Acute toxicity in mouse at 75 mg/kg, ip administered as single dose; assay type: organism-based; conditions: in vivo; outline: as §3

SMILES	Activity
Cl.Nc1c(C(F)(F)F)n[nH]c1-c1cccs1	Toxic

system: Citrobacter braakii; test: Antibacterial activity against Citrobacter braakii; assay type: functional; conditions: not given

SMILES	MIC [µg/mL]
Cn1nc(C(F)(F)F)c(N=O)c1-c1ccccc1	> 500
O=Nc1c(C(F)(F)F)n[nH]c1-c1ccco1	125 (≈ 541 µM)
Cl.Nc1c(C(F)(F)F)n[nH]c1-c1cccs1	> 250
